Results on 12 molecules are retold here after ChEMBL document CHEMBL1153867, “Synthesis, biological evaluation and SAR of sulfonamide 4-methoxychalcone derivatives with potential antileishmanial activity” (Eur J Med Chem, 2009).

The structures appear in SMILES notation. The source made the active and inactive calls. The calls are words filed in the database; no cut-off is given here.

The subject of assay [1] is Trypanosoma cruzi. Nature of the assay: Antitrypanosomal activity against Trypanosoma cruzi epimastigotes at 500 uM after 72 hrs.
In assay [2] the test system is Trypanosoma cruzi. The experiment in a line: Antitrypanosomal activity against Trypanosoma cruzi Y epimastigotes at 500 uM after 72 hrs. The assay is classed as functional, organism-based.
Assay [3] relates to Leishmania braziliensis. Nature of the assay: Antileishmanial activity against Leishmania braziliensis MHOM/BR/75/M2904 promastigotes after 72 hrs. As to conditions: MHOM/BR/75/M2904, 72 h. Type of assay: functional, organism-based. In short, it runs like this: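 Exponential-phase promastigotes at 10×10^6/ml in Schneider's medium with 5% FBS were incubated 72 h at 28 °C with compound dilutions from 100 to 1.6. Amphotericin B (31.25–1000 nM) was the positive control and 1% DMSO the negative control. Live parasites were counted in a Neubauer chamber. IC50 came from linear regression, mean ± standard error of three independent triplicate experiments.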

Assay [4] concerns Leishmania braziliensis. The experiment in a line: Antileishmanial activity against Leishmania braziliensis MHOM/BR/75/M2904 amastigotes assessed as reduction in intracellular amastigote after 48 hrs. The assay is classed as functional, organism-based. In short, it runs like this: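 L. braziliensis axenic amastigotes were made by differentiating stationary-phase promastigotes in Schneider medium with 20% FBS, pH 6.3, at 34 °C for 72 h. J774.A1 cells were infected at 10:1 parasite:cell overnight at 34 °C in RPMI with 20% FBS. Cells were exposed to 1–100 compound for 48 h at 34 °C/5% CO2, Giemsa-stained, and 200 cells counted. Percent inhibition above 25% counted as significant.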

A word on the IC50: it is the concentration that gives 50% inhibition. On to `COc1ccc(NS(=O)(=O)c2cc(/C=C/C(=O)c3ccccc3)ccc2OC)cc1`, for which the result with Trypanosoma cruzi [1] and in the assay on Trypanosoma cruzi [2] was inactive. For the same molecule, the IC50 in the assay on Leishmania braziliensis [3] worked out at 7.5 µM.
In the assay on Leishmania braziliensis [3], `COc1ccc(/C=C/C(=O)c2ccccc2)cc1` [4-METHOXY CHALCONE] registered an IC50 of 16.6 µM.
`COc1ccc(/C=C/C(=O)c2ccccc2)cc1S(=O)(=O)NCc1ccccc1`: the result with Leishmania braziliensis [4] was Active. Moreover, the result in the assay on Trypanosoma cruzi [1] and with Trypanosoma cruzi [2] was inactive. The IC50 in the assay with Leishmania braziliensis [3] was determined as 3.5 µM.
Regarding `COc1ccc(/C=C/C(=O)c2ccccc2)cc1S(=O)(=O)Nc1ccc(Cl)cc1`, the result with Trypanosoma cruzi [1] and with Trypanosoma cruzi [2] was inactive. Besides, the half-inhibitory concentration (IC50) in the assay on Leishmania braziliensis [3] was 4.6 µM.
`COc1ccc(/C=C/C(=O)c2ccccc2)cc1S(=O)(=O)Nc1ccccc1`: the result in the assay with Trypanosoma cruzi [1] and in the assay with Trypanosoma cruzi [2] was inactive. The IC50 with Leishmania braziliensis [3] came out at 69 µM.
Turning to `COc1ccc(/C=C/C(=O)c2ccccc2)cc1S(=O)(=O)N1CCOCC1`, the result in the assay on Trypanosoma cruzi [1] and in the assay with Trypanosoma cruzi [2] was inactive. Besides, in the assay with Leishmania braziliensis [3], the half-inhibitory concentration (IC50) was 5.9 µM.
In the assay with Leishmania braziliensis [3], `N=C(N)c1ccc(OCCCCCOc2ccc(C(=N)N)cc2)cc1` registered an IC50 of 19.6 µM.
Take `COc1ccc(/C=C/C(=O)c2ccccc2)cc1S(=O)(=O)N1CCCC1`: the outcome with Trypanosoma cruzi [1] and in the assay on Trypanosoma cruzi [2] was inactive. In the assay with Leishmania braziliensis [3], the IC50 came out at 13 µM.
In the assay with Leishmania braziliensis [3], `C[C@@H]1[C@H](O)[C@@H](C)/C=C/C=C/C=C/C=C/C=C/C=C/C=C/[C@H](O[C@@H]2O[C@H](C)[C@@H](O)[C@H](N)[C@@H]2O)C[C@@H]2O[C@](O)(C[C@@H](O)C[C@@H](O)[C@H](O)CC[C@@H](O)C[C@@H](O)CC(=O)O[C@H]1C)C[C@H](O)[C@H]2C(=O)O` [AMPHOTERICIN B] returned an IC50 of 0.3 µM.
For `COc1ccc(/C=C/C(=O)c2ccccc2)cc1S(=O)(=O)N(C)C`, the outcome in the assay with Trypanosoma cruzi [1] and in the assay with Trypanosoma cruzi [2] was inactive. The IC50 in the assay with Leishmania braziliensis [3] amounted to 8.6 µM.
With `COc1ccc(/C=C/C(=O)c2ccccc2)cc1S(=O)(=O)Nc1ccc(Cl)c(Cl)c1`, the result in the assay with Trypanosoma cruzi [1] and with Trypanosoma cruzi [2] was inactive. This molecule also gave a 50% inhibitory concentration (IC50) with Leishmania braziliensis [3] of 8.1 µM.
`CCN(CC)S(=O)(=O)c1cc(/C=C/C(=O)c2ccccc2)ccc1OC`: the outcome in the assay on Trypanosoma cruzi [1] and with Trypanosoma cruzi [2] was inactive. The molecule also returned an IC50 in the assay with Leishmania braziliensis [3] of 5.6 µM.
